Results reported in PubChem BioAssay AID688 (PCMD, 2007).
Among all 27,000 compounds or so, about 250 (0.93%) were called active.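 Rule for the calls: active = mutant luminescence inhibited past about 50% while wild type luminescence and mutant growth stay under set limits (limit read from the data); inconclusive = mutant versus wild type luminescence inhibition gap past a set limit; inactive = the rest.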 Shown is part of a subset that was picked to be rich in actives.

Test: mutant yeast GCN4 reporter luminescence inhibitors – S. cerevisiae, eIF2B-epsilon R284H, Beta-Glo luminescence, primary screen (AID 688)
Settings: GCN4-lacZ luminescence; growth inhibition: measured here: mutant yeast growth, toxicity, concentration not given here; inhibition: stronger effect = higher value, screened at 25 µM (by protocol)
Outline: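 System: Yeast eIF2B-epsilon R284H mutant carrying GCN4–beta-galactosidase fusion | Read-out basis: Percent inhibition, luminescence and growth | Compound: 25 µM single dose | Times: 16 h at 30 °C exposure | Measured by: Luminescence and A595 | Buffer or medium: YPD medium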
With `CC(=O)Nc1ccc(S(=O)(=O)N2CCN(C3CCCCCCC3)CC2)cc1` the growth inhibition was 9.09% and the inhibition was -9.55% (inactive). In the case of `CCOc1ccc(N=C2SC(C(=O)O)CC(=O)N2C)cc1` (stereo not drawn), the growth inhibition is reported as 12% and the inhibition is reported as 24.2% (inactive). With `COc1ccc(-n2c(SCC(=O)Nc3ccc4c(c3)OCO4)nnc2C(C)N2CCCCC2)cc1` (stereo not drawn) the growth inhibition was -17.2% and the inhibition was 32% (inactive). With `Cc1nn(C)cc1CNC(=O)Nc1ccc(Cl)cc1` the growth inhibition was -18.2% and the inhibition was -9.58% (inactive). With `COCCNC(=O)COc1ccccc1C` the growth inhibition was 6.67% and the inhibition was 9.39% (inactive). For `COC(=O)c1cccc(N(C(=O)c2ccco2)C(C(=O)NC2CCCC2)c2ccco2)c1` (stereo not drawn), the inhibition was -17.9% (inactive). For `COC(=O)C1=C(C(=O)OC)C2(OC1c1ccc(Br)cc1)C(=O)c1ccccc1C2=O` (stereo not drawn), the growth inhibition was -26.3% and the inhibition was -2.75% (inactive). With `O=C(c1cccc2ccccc12)N1CCN(c2ccccc2F)CC1` the growth inhibition was 10.7% and the inhibition was 8.17% (inactive). In the case of `O=c1/c(=C/c2ccc(CNS(=O)(=O)c3ccccc3)o2)sc2n1CCN=2`, the growth inhibition is reported as -8.62% and the inhibition is reported as 62.4% (active). With `COc1ccc(C2N=C(N)N=C(N)N2c2ccccc2)cc1OC` (stereo not drawn) the growth inhibition was -25% and the inhibition was -6.05% (inactive). For `O=C(c1ccc2c(c1)OCO2)N1CCN(C(=O)c2ccco2)CC1`, the growth inhibition was 16.7% and the inhibition was 35.7% (inactive). For `C=CCSC1=C(C#N)C(c2cc(Br)c(O)c(OC)c2)CC(=O)N1` (stereo not drawn), the growth inhibition was -19.1% and the inhibition was 17.8% (inactive). With `Cc1nc2c(c(=O)n1Cc1ccco1)c1nc3ccccc3nc1n2Cc1ccccc1` the inhibition was 16.6% (inactive). For `O=C(Nc1ccc(Br)cc1)c1cccc(NC(=O)C2C3CC4OC(=O)C2C4C3)c1` (stereo not drawn), the growth inhibition was 3.13% and the inhibition was 27.9% (inactive). With `COCC(=O)Nc1ccc(Br)cc1` the growth inhibition was -9.52% and the inhibition was -24.5% (inactive). With `C[C@H](NC(=O)OC(C)(C)C)c1nnc(SCC(N)=O)o1` the growth inhibition was 7.41% and the inhibition was 12.5% (inactive). In the case of `O=C1CCCc2nn(-c3ccccc3)nc21`, the growth inhibition is reported as 7.14% and the inhibition is reported as 6.25% (inactive). In the case of `CCc1c(-c2ccccc2)nc(N)c(C#N)c1-c1cccs1`, the growth inhibition is reported as -19.1% and the inhibition is reported as 15.9% (inactive). In the case of `O=c1[nH]c2c(c(=O)n1Cc1ccccc1)CCC2`, the growth inhibition is reported as 10.8% and the inhibition is reported as 17.1% (inactive). With `Cc1ccc(C(=O)Nc2ccccc2C(=O)NC2CCCCC2)cc1S(=O)(=O)N1CCOCC1` the growth inhibition was -23.3% and the inhibition was 29% (inactive). For `COc1ccc(C(C#N)N2N=C(C)CC2(C)C)cc1` (stereo not drawn), the growth inhibition was 4.76% and the inhibition was -5.47% (inactive). For `Cc1cc(=O)oc(C)c1C(=O)Nc1cnc2ccccc2c1`, the growth inhibition was -3.7% and the inhibition was 17.1% (inactive). In the case of `CC(=O)NC(C)(C)C1CC=C(C)/C(=N\O)C1` (stereo not drawn), the growth inhibition is reported as -23.8% and the inhibition is reported as -13.5% (inactive). With `O=C(CN1C(=O)CC(c2ccccc2)=Nc2ccccc21)NC1CCCCC1` the growth inhibition was -28.6% and the inhibition was 18.7% (inactive). In the case of `COc1ccc(-c2nnc(SCC(=O)c3ccc4c(c3)OCCO4)o2)cc1`, the growth inhibition is reported as -27.1% and the inhibition is reported as 9.99% (inactive). With `Cn1c2c(c(=O)n(C)c1=O)C(c1cccc([N+](=O)[O-])c1)Nc1ccccc1O2` (stereo not drawn) the growth inhibition was -14.3% and the inhibition was 20.4% (inactive). In the case of `CCOC(=O)CN1C(=O)C(=O)c2cc(C)ccc21`, the growth inhibition is reported as -4.55% and the inhibition is reported as 21.8% (inactive). With `COc1ccc(Cl)cc1C(=O)Nc1ccc(N(C)C(C)=O)cc1` the growth inhibition was 27.8% and the inhibition was 21.8% (inactive). With `O=C(Nc1ccc(S(=O)(=O)N2CCCC2)cc1Cl)C1=COCCO1` the growth inhibition was -13.8% and the inhibition was 17.1% (inactive). With `COCCNS(=O)(=O)c1cc(Br)ccc1OC` the growth inhibition was 9.09% and the inhibition was 18.4% (inactive). In the case of `CCOC(=O)NC(C(F)(F)F)(C(F)(F)F)P(=O)(c1ccccc1)c1ccccc1`, the growth inhibition is reported as -5.56% and the inhibition is reported as -15.8% (inactive). In the case of `Cc1ccc(S(=O)(=O)NCC(C)NS(C)(=O)=O)cc1` (stereo not drawn), the growth inhibition is reported as 1.47% and the inhibition is reported as -24.4% (inactive). With `CCOC(=O)c1[nH]c2ccc(OC)cc2c1NC(=O)N1CCOCC1` the inhibition was -48.6% (inactive). With `CCOn1c(SC(C)C)nc2ccccc2c1=O` the inhibition was 10.3% (inactive). In the case of `C/C=C/C(=O)OCC(=O)Nc1ccc(F)cc1Cl`, the growth inhibition is reported as -4.76% and the inhibition is reported as 19.8% (inactive). For `CCCC(C)C(=O)Nc1ccc(NC(C)=O)cc1` (stereo not drawn), the growth inhibition was 2.78% and the inhibition was 11.4% (inactive). With `Cc1ccc(-c2nnn(CC(=O)N(CCO)C(C(=O)NC(C)(C)C)c3ccncc3)n2)cc1` (stereo not drawn) the growth inhibition was 14.8% and the inhibition was 23.7% (inactive). With `CCCCOc1ccc(NC(=O)CSCC(=O)OCC)cc1` the inhibition was 25% (inactive). With `CCCCNC(=O)CCNC(=O)c1ccc(C(C)(C)C)cc1` the growth inhibition was 22.6% and the inhibition was 20.7% (inactive). In the case of `CCC(C(=O)NC1CCCC1)N(C(=O)c1snc(C(N)=O)c1N)c1ccc2c(c1)OCCO2` (stereo not drawn), the growth inhibition is reported as -13.6% and the inhibition is reported as 52.4% (active). With `COc1ccccc1-n1nnnc1S(=O)(=O)Cc1ccc(Cl)cc1` the growth inhibition was -20.6% and the inhibition was 24.8% (inactive). In the case of `Cc1cc(C)n(-c2c(F)c(F)c(COC(=O)c3ccccc3)c(F)c2F)n1`, the growth inhibition is reported as 23% and the inhibition is reported as 20.8% (inactive). In the case of `COc1ccc(-c2cc(C(=O)NCc3ccco3)no2)cc1OC`, the growth inhibition is reported as 2.7% and the inhibition is reported as 19.9% (inactive). In the case of `CCOC(=O)CSc1nnc(CNc2ccc(F)cc2)o1`, the growth inhibition is reported as 3.45% and the inhibition is reported as 19.4% (inactive).
